ChEMBL document CHEMBL2417429, “Direct and nitroxyl (HNO)-mediated reactions of acyloxy nitroso compounds with the thiol-containing proteins glyceraldehyde 3-phosphate dehydrogenase and alkyl hydroperoxide reductase subunit C” (J Med Chem, 2013)
Counter-ions that a name gives are not always drawn. Activity calls are given as the source filed them. No cut-off for these calls is given here.

Columns and labels:
[1] = Binding affinity to alkyl hydroperoxide reductase subunit C C165S mutant (unknown origin) assessed as formation of sulfinic acid of Cys46 of peptide D41 to G51 by LC-MS analysis
In short: (§1)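 AhpC C165S pre-reduced with DTT 30 min, desalted on spin column, concentration by A280 (ε 23400 M−1 cm−1). Protein (50 μM) treated with HNO donor (1, 5, 10, 50 equiv) in 0.1 M Tris pH 7.6, room temperature, 60 min; desalted into 25 mM ammonium bicarbonate pH 7.75. Asp-N digest (20:1 w/w, 37 °C, 12−16 h). LC-MS of D41−G51 peptide on high-resolution Orbitrap, positive ion mode.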

[2] = Binding affinity to alkyl hydroperoxide reductase subunit C C165S mutant (unknown origin) assessed as unreacted thiol in peptide D41 to G51 by LC-MS analysis; in short: as §1
[3] = Binding affinity to alkyl hydroperoxide reductase subunit C C165S mutant peptide D41 to G51 (unknown origin) assessed as sulfinic acid or sulfinamide modification by MALDI-TOF MS
In short: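 Pre-reduced, desalted AhpC C165S (50 μM) incubated with HNO donor (1, 5, 10, 50 equiv) in 0.1 M Tris pH 7.6, 60 min at room temperature. Buffer exchanged into ammonium bicarbonate, then Asp-N digest (20:1 w/w, 37 °C, 12−16 h). Digest mixed 1:1 with dihydroxybenzoic acid matrix; D41−G51 peptide mass read by MALDI-TOF.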

[4] = molecular target: Glyceraldehyde-3-phosphate dehydrogenase (Oryctolagus cuniculus) (UniProt P46406); experiment: Binding affinity to rabbit muscle GAPDH peptide V232 to R245 assessed as formation of sulfinic acid of Cys244 by LC-MS analysis
Chain of Glyceraldehyde-3-phosphate dehydrogenase (Oryctolagus cuniculus) (P46406 whole entry, looked up): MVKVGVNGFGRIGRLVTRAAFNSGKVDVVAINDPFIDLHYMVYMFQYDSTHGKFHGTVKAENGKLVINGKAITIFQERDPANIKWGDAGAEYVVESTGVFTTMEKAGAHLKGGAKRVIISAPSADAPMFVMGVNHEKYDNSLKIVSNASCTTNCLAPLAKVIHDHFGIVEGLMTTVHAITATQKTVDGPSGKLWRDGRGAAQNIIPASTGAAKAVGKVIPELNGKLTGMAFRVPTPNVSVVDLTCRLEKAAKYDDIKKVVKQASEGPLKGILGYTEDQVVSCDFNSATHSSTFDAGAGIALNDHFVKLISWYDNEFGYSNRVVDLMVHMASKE
In short: (§2)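 GAPDH from rabbit muscle, untreated or donor-treated, digested with trypsin (monomer:trypsin 20:1 w/w) in 50 mM Tris-HCl, 37 °C, 12−16 h; quenched by freezing. 10 μM digest in 1:1 2% formic acid/methanol run by LC-MS on a high-resolution Orbitrap in positive ion mode; tryptic peptides identified by m/z.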

[5] = molecular target: Glyceraldehyde-3-phosphate dehydrogenase (Oryctolagus cuniculus) (UniProt P46406); experiment: Binding affinity to rabbit muscle GAPDH tryptic peptide I143 to K159 assessed as formation of disulfide bond by LC-MS analysis; in short: as §2
[6] = molecular target: Glyceraldehyde-3-phosphate dehydrogenase (Oryctolagus cuniculus) (UniProt P46406); experiment: Binding affinity to rabbit muscle GAPDH assessed as structural modifications at 5 mM after 60 mins by SDS-PAGE
[7] = molecular target: Glyceraldehyde-3-phosphate dehydrogenase (Oryctolagus cuniculus) (UniProt P46406); experiment: Reversible inhibition of rabbit muscle GAPDH assessed as residual enzyme activity at 1 uM after 60 mins followed by incubation with DTT by spectrophotometry relative to control
In short: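 GAPDH (rabbit muscle) exposed to inhibitor for 60 min in 0.1 M phosphate pH 7.4 at 25 °C, then incubated with DTT (100 mM) for 60 min. Residual activity measured by NADH build-up at 340 nm after adding NAD+ and glyceraldehyde-3-phosphate, read each minute over 30 min; expressed as percent of control.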

[8] = molecular target: Glyceraldehyde-3-phosphate dehydrogenase (Oryctolagus cuniculus) (UniProt P46406); experiment: (§3) Inhibition of rabbit muscle GAPDH assessed as residual enzyme activity after 60 mins by spectrophotometry
In short: (§4)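 Rabbit muscle GAPDH incubated with donor (0.1, 0.5, 1, 5, 10, 100 μM) in 0.1 M sodium phosphate pH 7.4, 25 °C, 60 min. NAD+ and glyceraldehyde-3-phosphate then added in a sealed cuvette; NADH formation followed at 340 nm every minute for 30 min. Runs typically in triplicate, mean ± SE; IC50 from sigmoidal fit of percent-of-control activity.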

[9] = molecular target: Glyceraldehyde-3-phosphate dehydrogenase (Oryctolagus cuniculus, UniProt P46406); experiment: as §3; in short: as §4
Chain of Glyceraldehyde-3-phosphate dehydrogenase (P46406 whole entry): as the sequence (P46406 whole entry, looked up) above

[10] = molecular target: Glyceraldehyde-3-phosphate dehydrogenase (Oryctolagus cuniculus) (UniProt P46406); experiment: Binding affinity to rabbit muscle GAPDH assessed as structural modifications of Cys149, Cys153 and Cys244 at 5 mM after 60 mins by MALDI-TOF MS
[11] = molecular target: Glyceraldehyde-3-phosphate dehydrogenase (Oryctolagus cuniculus) (UniProt P46406); experiment: Residual activity of rabbit muscle GAPDH at 1 uM after 60 mins by spectrophotometry
[12] = Binding affinity to alkyl hydroperoxide reductase subunit C C165S mutant (unknown origin) assessed as presence of S-nitrosated D41 to G51 peptide by LC-MS analysis; in short: as §1
[13] = molecular target: Glyceraldehyde-3-phosphate dehydrogenase (Oryctolagus cuniculus) (UniProt P46406); experiment: Binding affinity to rabbit muscle GAPDH peptide V232 to R245 assessed as formation of S-nitrosated peptide by LC-MS analysis
[14] = Binding affinity to alkyl hydroperoxide reductase subunit C C165S mutant (unknown origin) assessed as formation of sulfinic acid by LC-MS analysis
In short: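 AhpC C165S reduced with DTT, desalted by spin column, quantified at 280 nm; 50 μM protein incubated with compound (1, 5, 10, 50 equiv) in 0.1 M Tris pH 7.6, room temperature, 60 min; desalted into 25 mM ammonium bicarbonate, Asp-N digest (20:1 w/w, 37 °C, 12–16 h); Orbitrap LC-MS, 55 min gradient, positive ion.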

[15] = molecular target: Glyceraldehyde-3-phosphate dehydrogenase (Oryctolagus cuniculus) (UniProt P46406); experiment: Binding affinity to rabbit muscle GAPDH peptide V232 to R245 assessed as formation of sulfinic acid and N-phenylsulfinamide by LC-MS analysis
[16] = Binding affinity to alkyl hydroperoxide reductase subunit C C165S mutant (unknown origin) assessed as formation of mixture of sulfinamide and sulfinic acid at Cys46 by LC-MS analysis; in short: as §1
[17] = molecular target: Glyceraldehyde-3-phosphate dehydrogenase (Oryctolagus cuniculus) (UniProt P46406); experiment: Binding affinity to rabbit muscle GAPDH peptide V232 to R245 assessed as formation of mixture of sulfinamide and sulfinic acid by LC-MS analysis; in short: as §2
[18] = Binding affinity to alkyl hydroperoxide reductase subunit C C165S mutant (unknown origin) assessed as structural modifications by SDS-PAGE
[19] = Half life of the compound in neutral buffer at 1 mM by stopped-flow UV-Vis spectrophotometry; type: physicochemical; settings: 1000 µM
[20] = Chemical stability of the compound in neutral buffer assessed as rate constant at 1 mM by stopped-flow UV-Vis spectrophotometry; type: physicochemical; settings: 1000 µM
[21] = Binding affinity to alkyl hydroperoxide reductase subunit C C165S mutant (unknown origin) assessed as formation of sulfinamide and sulfinic acid by LC-MS analysis; in short: as §1

SMILES | Activity [2] | Activity [3] | Activity [5] | Activity [6] | inhibition [8] | IC50 [9] [nM] | Activity [10] | residual activity [11] [%] | also measured
CC(C)(C)C(=O)OC1(N=O)CCCCC1 | inactive | Active | Active | inactive | Dose-dependent effect | 150 | Active | 76 | Activity [1]: Active; Activity [4]: Active; Activity [7]: 88%
CCN(CC)N(O)N=O | – | – | – | – | – | – | – | – | Activity [12]: Active; Activity [13]: Active
N[C@@H](CCC(=O)N[C@@H](CSN=O)C(=O)NCC(=O)O)C(=O)O | – | – | – | – | – | – | – | – | Activity [12]: Active
O=Nc1ccccc1 | – | – | Active | – | – | – | – | – | Activity [14]: Active; Activity [15]: Active
O=S(=O)(NO)c1ccccc1Br | – | – | Active | – | – | – | – | – | Activity [16]: Active; Activity [17]: Active
CC(=O)OC1(N=O)CCCCC1 [1-NITROSOCYCLOHEXYL ACETATE] | inactive | Active | Active | inactive | Dose-dependent effect | 200 | Active | 5 | Activity [1]: Active; Activity [4]: Active; Activity [18]: Active; Activity [7]: 12%
O=NC1(OC(=O)C(F)(F)F)CCCCC1 [1-NITROSOCYCLOHEXYL TRIFLUOROACETATE] | inactive | Active | – | – | – | 670 | – | 42 | t1/2 [19]: 0.121 s; K [20]: 5.74 s⁻¹; Activity [16]: Active
[O-][N+]([O-])=NO [ANGELI'S SALT] | inactive | Active | Active | inactive | Dose-dependent effect | 400 | Active | – | Activity [21]: Active; Activity [17]: Active
